Tests used:
[1] = CCK-8 cytotoxicity assay; format: cell-based; details: human, HRT-18 cells
How it was run: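 Viability of HRT-18 cells is read by CCK-8 per the kit protocol. Cells are kept in RPMI 1640 with 10% FBS, sodium pyruvate, NEAA and 0.025M HEPES at 37 °C, 5% CO2. Run in triplicate. CC50 comes from a four-parameter log(inhibitor) vs response fit of mean values.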

[2] = test system: HCoV-OC43; assay: Cytopathic effect; format: cell-based, human coronavirus OC43; details: 100 TCID50, 72 hpi, two-fold serial dilutions
How it was run: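 Confluent cell monolayers are infected with 100 TCID50 HCoV-OC43 (titre by Reed-Muench) and given two-fold serial dilutions of test compound. At 72 hpi, CPE (lysis, rounding, vacuolization) is scored by phase-contrast microscopy; absence of CPE is taken as activity. Remdesivir is the positive control.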

[3] = test system: HCoV-OC43; assay: Antibody-based EC50 assay; format: cell-based, human coronavirus OC43; details: CC50/EC50, HRT-18 cells
How it was run: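 HRT-18 cells (RPMI 1640, 10% FBS, 37 °C, 5% CO2) infected with HCoV-OC43 and treated with test compound. Viral nucleocapsid is detected with an anti-OC43 nucleocapsid antibody. Run in triplicate. EC50 comes from a four-parameter log(inhibitor) vs response fit of mean values. SI = CC50/EC50.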

[4] = test system: HCoV-OC43; assay: Immunofluorescence analysis of HCoV-OC43 nucleocapsid in infected HRT-18 cells; format: cell-based, human coronavirus OC43; details: 4 μM, 48 hpi
[5] = test system: HCoV-OC43; assay: Transmission electron microscopy of infected HRT-18 cells; format: cell-based, human coronavirus OC43; details: 4 μM, 48 hpi
How it was run: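 HRT-18 monolayers are inoculated with 100 TCID50 HCoV-OC43 for 2 h at 37 °C. Inoculum is then replaced by RPMI 1640 with 2% FBS containing test compound or DMSO. At 48 hpi, virus particles are examined by negative staining under transmission electron microscopy.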

[6] = target: recombinant SARS-CoV-2 PLpro (Severe acute respiratory syndrome coronavirus 2, UniProt P0DTD1); assay: PLpro inhibition assay; format: biochemical
[7] = target: SARS-CoV-2 Nsp14N7 methyltransferase (Severe acute respiratory syndrome coronavirus 2, UniProt P0DTD1); assay: Nsp14N7-MTase inhibition assay; format: biochemical
[8] = test system: Mpro; details: cited from earlier work
[9] = test system: Mpro; details: SARS-CoV-2 model; ref Alhadrami et al., 2021; cited from earlier work

SMILES	CC50 [1] [µM]	inhibition of CPE caused by HCoV-OC43 infection [2]	Selective index (SI) [3]	fluorescence signal of virus particles (HCoV-OC43 nucleocapsid) [4]	viral particles in infected cells under TEM [5]	IC50 [6] [µM]	IC50 [7] [µM]	concentration inhibiting Mpro activity by competitive inhibition [8] [µmol/L]	concentration inhibiting Mpro activity [9] [µmol/L]
O=c1c(O)c(-c2ccc(O)c(O)c2)oc2cc(O)cc(O)c12 [Compound 11, quercetin]	34	showed antiviral activity	7.29	–	–	–	–	–	–
O=C1C[C@@H](c2ccc(O)cc2)Oc2cc(O)cc(O)c21 [Compound 5, naringenin]	–	showed antiviral activity	–	–	–	–	–	–	–
C=C(C)[C@@H]1CC[C@]2(C(=O)O)CC[C@]3(C)[C@H](CC[C@@H]4[C@@]5(C)CC[C@H](O)C(C)(C)[C@@H]5CC[C@]43C)[C@@H]12 [Compound 1, betulinic acid]	19.4	showed antiviral activity	8.04	substantially reduced the fluorescence signal of virus particles	no viral particles were detected	2.03	1.12	10	14.55
C[C@H]1[C@H](C)CC[C@]2(C)CC[C@]3(C)C(=CC[C@@H]4[C@@]5(C)CC[C@H](O)C(C)(C)[C@@H]5CC[C@]43C)[C@H]12 [Compound 2, α-amyrin]	24	showed antiviral activity	6.03	–	–	–	–	–	–
O=C1C[C@@H](c2ccc(O)c(O)c2)Oc2cc(O)cc(O)c21 [Compound 8, eriodictyol]	–	showed antiviral activity	–	–	–	–	–	–	–
